Square brackets hold non-standard residues; d marks the D form. Peptide text beside a SMILES is read from it. * marks the point of attachment. Gly(cPent) = N[C@H](C(=O)O)C1CCCC1; Chg = N[C@H](C(=O)O)C1CCCCC1; Lac = C[C@H](O)C(=O)O; Glycolyl = O=C(CO)*; Sar = CNCC(=O)O
Key:
Angiotensin II receptor = target: T1, Angiotensin II receptor (Rattus norvegicus, UniProt P29089+P25095+P35351); assay: Antagonistic effect against Angiotensin II receptor in zona glomerulosa; format: functional
T1 sequence (P29089 whole entry): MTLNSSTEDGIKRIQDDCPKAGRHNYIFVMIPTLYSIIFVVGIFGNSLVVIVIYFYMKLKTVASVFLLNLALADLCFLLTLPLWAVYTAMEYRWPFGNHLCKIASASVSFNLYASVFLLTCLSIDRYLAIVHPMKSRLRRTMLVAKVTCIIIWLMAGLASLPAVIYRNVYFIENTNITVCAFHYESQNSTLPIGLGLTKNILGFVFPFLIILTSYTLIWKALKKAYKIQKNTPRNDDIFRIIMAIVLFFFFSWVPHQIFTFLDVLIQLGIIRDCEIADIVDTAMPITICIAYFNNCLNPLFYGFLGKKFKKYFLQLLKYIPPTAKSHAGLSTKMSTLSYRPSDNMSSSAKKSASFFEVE
T1 sequence (P25095 whole entry): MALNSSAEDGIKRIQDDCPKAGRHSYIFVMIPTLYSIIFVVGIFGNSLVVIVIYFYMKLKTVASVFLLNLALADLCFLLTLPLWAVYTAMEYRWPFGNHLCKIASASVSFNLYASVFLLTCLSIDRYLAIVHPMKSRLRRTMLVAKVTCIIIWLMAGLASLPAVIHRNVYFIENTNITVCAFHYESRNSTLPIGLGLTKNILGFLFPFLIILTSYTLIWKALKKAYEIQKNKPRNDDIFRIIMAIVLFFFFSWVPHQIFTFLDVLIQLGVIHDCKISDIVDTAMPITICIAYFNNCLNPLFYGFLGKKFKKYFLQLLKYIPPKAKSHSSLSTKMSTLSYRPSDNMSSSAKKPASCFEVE
T1 sequence (P35351 whole entry): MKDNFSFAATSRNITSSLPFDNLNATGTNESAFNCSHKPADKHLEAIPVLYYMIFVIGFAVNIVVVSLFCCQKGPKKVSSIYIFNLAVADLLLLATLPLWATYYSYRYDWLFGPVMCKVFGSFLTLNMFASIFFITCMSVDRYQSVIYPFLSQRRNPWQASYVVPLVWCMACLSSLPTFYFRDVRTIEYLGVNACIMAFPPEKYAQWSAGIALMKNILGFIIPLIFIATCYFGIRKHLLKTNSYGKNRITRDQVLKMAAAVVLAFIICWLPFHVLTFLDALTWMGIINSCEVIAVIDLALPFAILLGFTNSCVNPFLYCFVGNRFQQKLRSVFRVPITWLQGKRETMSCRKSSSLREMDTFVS
Method in brief: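 Dispersed zona glomerulosa cells from male CFY rats, 250–300 g. Capsules digested with collagenase 2 mg/mL and DNase 0.1 mg/mL, 2 × 25 min at 37 °C. Cells 3.0–3.5 × 10⁶/mL in Krebs–Ringer glucose buffer, 5 g/L albumin. Antagonists 2 × 10⁻¹²–2 × 10⁻⁶ M, alone or with 2 × 10⁻⁸ M AII, duplicate or triplicate. Aldosterone by RIA after CHCl3 extraction; pA2 values.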

Rattus norvegicus [1] = assay: Tested in vivo on the angiotensin II induced rise of blood pressure after intravenous administration of 1.25 ug/kg in conscious rats; format: functional
Method in brief: (§1)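 Conscious, free-moving rats, carotid artery linked to a pressure transducer 24 h after surgery. One analogue per rat, in 0.9% NaCl with 5 g/L BSA, given as a 10-s iv bolus into the jugular vein. Doses 1.25–20 μg/kg in random order, one every 20 min. Maximal blood pressure rise recorded; 6 rats; ANOVA with Dunnett's test.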

Rattus norvegicus [2] = assay: Tested in vivo on the angiotensin II induced rise of blood pressure after intravenous administration of 10 ug/kg in conscious rats; format: functional; method in brief: as §1
Rattus norvegicus [3] = assay: Tested in vivo on the angiotensin II induced rise of blood pressure after intravenous administration of 2.5 ug/kg in conscious rats; format: functional; method in brief: as §1
Rattus norvegicus [4] = assay: Tested in vivo on the angiotensin II induced rise of blood pressure after intravenous administration of 20 ug/kg in conscious rats; format: functional; method in brief: as §1
Rattus norvegicus [5] = assay: Tested in vivo on the angiotensin II induced rise of blood pressure after intravenous administration of 5 ug/kg in conscious rats; format: functional; method in brief: as §1
[6] = target: Angiotensin II receptor (Oryctolagus cuniculus); assay: Antagonistic effect against Angiotensin II receptor in rabbit aortic strip

Compound	pA2 (Angiotensin II receptor)	pA2 [6]	Blood pressure (Rattus norvegicus [1])	Blood pressure (Rattus norvegicus [2])	Blood pressure (Rattus norvegicus [3])	Blood pressure (Rattus norvegicus [4])	Blood pressure (Rattus norvegicus [5])
CC[C@H](C)[C@H](NC(=O)[C@H](Cc1ccc(O)cc1)NC(=O)[C@@H](NC(=O)[C@H](CCCN=C(N)N)NC(=O)[C@H](C)O)C(C)C)C(=O)N[C@@H](Cc1c[nH]cn1)C(=O)N1CCC[C@H]1C(=O)O[C@@H](C)C(=O)O	7.999	9.5	4.2 mmHg	10 mmHg	5.8 mmHg	16.7 mmHg	11.7 mmHg
CNCC(=O)N[C@@H](CCCN=C(N)N)C(=O)N[C@H](C(=O)N[C@@H](Cc1ccc(O)cc1)C(=O)N[C@H](C(=O)N[C@@H](Cc1c[nH]cn1)C(=O)N1CCC[C@H]1C(=O)N[C@@H](C)C(=O)O)C1CCCCC1)C(C)C	9.981	11.18	10.29 mmHg	16.4 mmHg	17.9 mmHg		16.9 mmHg
CC(C)[C@H](NC(=O)[C@H](CCCN=C(N)N)NC(=O)[C@H](C)O)C(=O)N[C@@H](Cc1ccc(O)cc1)C(=O)N[C@H](C(=O)N[C@@H](Cc1c[nH]cn1)C(=O)N1CCC[C@H]1C(=O)O[C@@H](C)C(=O)O)C1CCCC1 (H-[Lac]RVY[Gly(cPent)]HP[Lac]-OH)	8.392	8.52	5.8 mmHg	10 mmHg	5 mmHg	15 mmHg	5 mmHg
CNCC(=O)N[C@@H](CCCNC(=N)N)C(=O)N[C@H](C(=O)N[C@@H](Cc1ccc(O)cc1)C(=O)N[C@H](C(=O)N[C@@H](Cc1cnc[nH]1)C(=O)N1CCC[C@H]1C(=O)N[C@@H](C)C(=O)O)C(C)C)C(C)C [SARALASIN]			7.9 mmHg	15 mmHg	9.3 mmHg	20 mmHg	12.1 mmHg

Second part, led by results:

pA2 (Angiotensin II receptor)	pA2 [6]	Compound	Blood pressure (Rattus norvegicus [1])	Blood pressure (Rattus norvegicus [2])	Blood pressure (Rattus norvegicus [3])	Blood pressure (Rattus norvegicus [4])	Blood pressure (Rattus norvegicus [5])
9.933	9.42	CNCC(=O)N[C@@H](CCCN=C(N)N)C(=O)N[C@H](C(=O)N[C@@H](Cc1ccc(O)cc1)C(=O)N[C@H](C(=O)N[C@@H](Cc1c[nH]cn1)C(=O)N1CCC[C@H]1C(=O)N[C@@H](C)C(=O)O)C1CCCC1)C(C)C	5.8 mmHg	17.5 mmHg	10 mmHg	14.2 mmHg	10 mmHg
8.614	9.53	CC(C)[C@H](NC(=O)[C@H](CCCN=C(N)N)NC(=O)CO)C(=O)N[C@@H](Cc1ccc(O)cc1)C(=O)N[C@H](C(=O)N[C@@H](Cc1c[nH]cn1)C(=O)N1CCC[C@H]1C(=O)O[C@@H](C)C(=O)O)C1CCCCC1 (Glycolyl-RVY[Chg]HP[Lac]-OH)	6.7 mmHg	14.1 mmHg	7.5 mmHg	15.8 mmHg	17.5 mmHg
10.39	11.29	CNCC(=O)N[C@@H](CCCN=C(N)N)C(=O)N[C@H](C(=O)N[C@@H](Cc1ccc(O)cc1)C(=O)N[C@H](C(=O)N[C@@H](Cc1c[nH]cn1)C(=O)N1CCC[C@H]1C(=O)O[C@@H](C)C(=O)O)C1CCCCC1)C(C)C (H-[Sar]RVY[Chg]HP[Lac]-OH)	3.6 mmHg	8.6 mmHg	5.7 mmHg	8.3 mmHg	12.1 mmHg
9.649	11.09	CNCC(=O)N[C@@H](CCCN=C(N)N)C(=O)N[C@H](C(=O)N[C@@H](Cc1ccc(O)cc1)C(=O)N[C@H](C(=O)N[C@@H](Cc1c[nH]cn1)C(=O)N1CCC[C@H]1C(=O)O[C@@H](C)C(=O)O)C1CCCC1)C(C)C (H-[Sar]RVY[Gly(cPent)]HP[Lac]-OH)	5 mmHg	11.7 mmHg	10 mmHg	11.7 mmHg	9.2 mmHg

Source: ChEMBL document CHEMBL1123603, “Synthesis of angiotensin II antagonists with variations in position 5” (J Med Chem, 1987)
